Assay results reported in ChEMBL document CHEMBL1131628 (J Med Chem, 1998).
Values belong to the compound of their own block, whether it stands above or below them.

Key:
Endothelin-1 receptor [1] = target: T1, Endothelin-1 receptor (Rattus norvegicus, UniProt P26684); test: Binding affinity for endothelin A receptor by measuring its ability to displace [125I]ET1 from prolactin secreting rat pituitary cells(MMQ); format: cell-based, Pituitary gland cell
T1 sequence (P26684 whole entry): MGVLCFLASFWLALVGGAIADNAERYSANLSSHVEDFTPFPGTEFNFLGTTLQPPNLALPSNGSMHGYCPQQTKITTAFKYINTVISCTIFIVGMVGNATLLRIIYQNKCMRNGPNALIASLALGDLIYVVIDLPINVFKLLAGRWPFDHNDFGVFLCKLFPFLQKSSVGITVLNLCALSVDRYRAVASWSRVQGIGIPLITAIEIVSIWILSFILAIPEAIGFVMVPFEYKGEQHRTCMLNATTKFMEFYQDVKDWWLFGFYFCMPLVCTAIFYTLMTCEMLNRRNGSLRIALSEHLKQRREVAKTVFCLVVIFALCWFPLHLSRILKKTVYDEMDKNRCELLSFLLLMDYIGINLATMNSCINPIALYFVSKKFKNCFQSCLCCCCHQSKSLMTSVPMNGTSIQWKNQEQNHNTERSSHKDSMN

Endothelin-1 receptor [2] = target: T2, Endothelin-1 receptor (Homo sapiens, UniProt P25101); test: Tested for binding affinity for human Endothelin A receptor by measuring its ability to displace [125I]ET1 from chinese hamster ovary cells(CHO); format: cell-based
T2 sequence (P25101 whole entry): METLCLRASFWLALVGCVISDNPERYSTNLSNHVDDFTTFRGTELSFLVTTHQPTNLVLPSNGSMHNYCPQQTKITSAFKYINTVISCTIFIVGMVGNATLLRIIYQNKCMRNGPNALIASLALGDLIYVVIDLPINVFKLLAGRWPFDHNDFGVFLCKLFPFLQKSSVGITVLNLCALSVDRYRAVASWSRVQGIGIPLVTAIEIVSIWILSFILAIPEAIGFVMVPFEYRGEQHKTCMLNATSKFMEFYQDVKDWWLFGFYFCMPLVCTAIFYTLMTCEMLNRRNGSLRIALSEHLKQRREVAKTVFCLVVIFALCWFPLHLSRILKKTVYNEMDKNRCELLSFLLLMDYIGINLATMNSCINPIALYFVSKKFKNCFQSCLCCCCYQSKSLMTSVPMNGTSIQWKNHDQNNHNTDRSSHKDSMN

[3] = target: T3, Endothelin receptor type B (Homo sapiens, UniProt P24530); test: Tested for binding affinity for human Endothelin B receptor by measuring its ability to displace [125I]ET-3 from chinese hamster ovary cells(CHO); format: cell-based
T3 sequence (P24530 whole entry): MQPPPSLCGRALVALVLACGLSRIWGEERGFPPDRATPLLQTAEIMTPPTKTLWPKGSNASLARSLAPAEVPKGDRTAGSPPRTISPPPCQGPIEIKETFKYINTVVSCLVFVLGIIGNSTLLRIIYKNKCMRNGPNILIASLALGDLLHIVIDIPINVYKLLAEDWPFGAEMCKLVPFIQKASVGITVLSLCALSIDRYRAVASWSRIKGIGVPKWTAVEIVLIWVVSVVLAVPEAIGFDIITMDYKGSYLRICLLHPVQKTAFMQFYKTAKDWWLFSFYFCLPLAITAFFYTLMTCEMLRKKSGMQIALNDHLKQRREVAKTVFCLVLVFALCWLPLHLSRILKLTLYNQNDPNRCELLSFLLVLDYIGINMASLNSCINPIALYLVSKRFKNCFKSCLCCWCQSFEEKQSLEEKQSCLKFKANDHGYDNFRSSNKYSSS

[4] = Pharmacokinetic profile AUC was evaluated in rats; format: ADME, organism-based; design: concentration or dose not given beside the values; conditions: rat, in vivo
In short: (§1)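 Male Sprague-Dawley rats, n = 4 per group, 10 mg/kg iv (jugular slow bolus) or oral gavage, 10 mg/mL in ethanol–propylene glycol–D5W (20:30:50) with 1 equiv NaOH. Tail-vein plasma taken 0.1 (iv only) to 12 h, assayed by HPLC after extraction. AUC by trapezoidal rule extrapolated to infinity; T1/2 from terminal rate constant; F as oral/iv AUC.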

[5] = Pharmacokinetic profile-half life was evaluated in rats upon intravenous administration; format: ADME, organism-based; conditions: rat, in vivo; in short: as §1
[6] = Bioavailability in rat; format: ADME, organism-based; conditions: in vivo; in short: as §1
[7] = Pharmacokinetic profile-half life was evaluated in rats upon oral administration; format: ADME, organism-based; conditions: rat, in vivo; in short: as §1
[8] = Pharmacokinetic profile Cmax was evaluated in rats; format: ADME, organism-based; conditions: rat, in vivo; in short: as §1
[9] = target: T3, Endothelin receptor type B; test: Tested for binding affinity for human Endothelin B receptor by measuring its ability to displace [125I]-ET-3 from chinese hamster ovary cells(CHO); format: cell-based
Endothelin-1 receptor [10] = target: T2, Endothelin-1 receptor; test: Tested for binding affinity for human Endothelin A receptor by measuring its ability to displace [125I]-ET-1 from chinese hamster ovary cells(CHO); format: cell-based

SMILES: CCCCN(CCCC)C(=O)CN1C[C@H](c2ccc3c(c2)OCO3)[C@@H](C(=O)O)[C@@H]1CCC1CCCO1 (stereo partly specified)
IC50 (Endothelin-1 receptor [1]): 12 nM

SMILES: CCCCN(CCCC)C(=O)CN1C[C@H](c2ccc3c(c2)OCO3)[C@@H](C(=O)O)[C@@H]1CCCC1OCCO1
IC50 (Endothelin-1 receptor [1]): 7 nM

SMILES: CCCCN(CCCC)C(=O)CN1C[C@H](c2ccc3c(c2)OCO3)[C@@H](C(=O)O)[C@@H]1CCC(C)CC (stereo partly specified)
IC50 (Endothelin-1 receptor [1]): 16 nM

SMILES: C/C=C\C(C)(C)C[C@H]1[C@H](C(=O)O)[C@@H](c2ccc3c(c2)OCO3)CN1CC(=O)N(CCCC)CCCC
AUC [4]: 2620 ng·h/mL
IC50 (Endothelin-1 receptor [2]): 1 nM
half-life [5]: 1.6 h
bioavailability [6]: 32.2%
half-life [7]: 3.58 h
Cmax [8]: 1490 ng/mL
IC50 [3]: 92700 nM

SMILES: Cc1cc2c(cc1CC(=O)c1ccsc1S(=O)(=O)Nc1onc(C)c1Cl)OCO2
Ki [9]: > 4300 nM
Ki (Endothelin-1 receptor [10]): 0.43 nM
half-life [5]: 6.7 h
bioavailability [6]: 60%

SMILES: CCCOc1ccc2c(c1)[C@@H](c1ccc(OC)cc1OCCO)[C@H](C(=O)O)[C@H]2c1ccc2c(c1)OCO2
half-life [5]: 3.3 h
bioavailability [6]: 66%

SMILES: Cc1noc(NS(=O)(=O)c2cccc3c(N(C)C)cccc23)c1C [BMS-182874]
Ki [9]: > 50000 nM

SMILES: COc1ccccc1Oc1c(NS(=O)(=O)c2ccc(C)cn2)nc(-c2ccnc(-c3nnn[nH]3)c2)nc1OCCO [CLAZOSENTAN]
Ki [9]: 175 nM
Ki (Endothelin-1 receptor [10]): 0.13 nM
half-life [5]: 0.8 h

SMILES: COc1ccc(C(=O)/C(Cc2cc(OC)c(OC)c(OC)c2)=C(\C(=O)[O-])c2ccc3c(c2)OCO3)cc1.[Na+] [PD-156707 SODIUM]
Ki [9]: 139 nM
half-life [5]: 1 h
bioavailability [6]: 41%

Continued by falling IC50 (Endothelin-1 receptor [1]), values first:

IC50 (Endothelin-1 receptor [1]): 5.2 nM
SMILES: C=C(C)CCC[C@H]1[C@H](C(=O)O)[C@@H](c2ccc3c(c2)OCO3)CN1CC(=O)N(CCCC)CCCC

IC50 (Endothelin-1 receptor [1]): 5 nM
SMILES: CCCCN(CCCC)C(=O)CN1C[C@H](c2ccc3c(c2)OCO3)[C@@H](C(=O)O)[C@@H]1CCN1C(=O)CCC1=O

IC50 (Endothelin-1 receptor [1]): 4.5 nM
SMILES: CCCCN(CCCC)C(=O)CN1C[C@H](c2ccc3c(c2)OCO3)[C@@H](C(=O)O)[C@@H]1CCC1SCCS1

IC50 (Endothelin-1 receptor [1]): 2.7 nM
SMILES: CCCCN(CCCC)C(=O)CN1C[C@H](c2ccc3c(c2)OCO3)[C@@H](C(=O)O)[C@@H]1CC(C)(C)C=C(C)C

IC50 (Endothelin-1 receptor [1]): 2.5 nM
SMILES: CCCCN(CCCC)C(=O)CN1C[C@H](c2ccc3c(c2)OCO3)[C@@H](C(=O)O)[C@@H]1CCCC(C)C

IC50 (Endothelin-1 receptor [1]): 2.4 nM
SMILES: CCCCN(CCCC)C(=O)CN1C[C@H](c2ccc3c(c2)OCO3)[C@@H](C(=O)O)[C@@H]1CCc1ncco1

IC50 (Endothelin-1 receptor [1]): 2.3 nM
SMILES: CCCCN(CCCC)C(=O)CN1C[C@H](c2ccc3c(c2)OCO3)[C@@H](C(=O)O)[C@@H]1CCC1OCCO1

IC50 (Endothelin-1 receptor [1]): 2.2 nM
SMILES: CCCCN(CCCC)C(=O)CN1C[C@H](c2ccc3c(c2)OCO3)[C@@H](C(=O)O)[C@@H]1CCc1ccoc1

AUC [4]: 7060 ng·h/mL
IC50 (Endothelin-1 receptor [2]): 0.29 nM
IC50 (Endothelin-1 receptor [1]): 1.3 nM
half-life [5]: 2.45 h
bioavailability [6]: 76.8%
half-life [7]: 3.85 h
Cmax [8]: 1480 ng/mL
IC50 [3]: 2800 nM
SMILES: CCCCN(CCCC)C(=O)CN1C[C@H](c2ccc3c(c2)OCO3)[C@@H](C(=O)O)[C@@H]1CC(C)(C)CCC

IC50 (Endothelin-1 receptor [1]): 0.86 nM
SMILES: CCCCN(CCCC)C(=O)CN1C[C@H](c2ccc3c(c2)OCO3)[C@@H](C(=O)O)[C@@H]1CC/C=C(/C)CC

IC50 (Endothelin-1 receptor [1]): 0.78 nM
SMILES: C/C=C\CC[C@H]1[C@H](C(=O)O)[C@@H](c2ccc3c(c2)OCO3)CN1CC(=O)N(CCCC)CCCC

IC50 (Endothelin-1 receptor [1]): 0.64 nM
SMILES: CCCCN(CCCC)C(=O)CN1C[C@H](c2ccc3c(c2)OCO3)[C@@H](C(=O)O)[C@@H]1CCC=C1CC1

AUC [4]: 3270 ng·h/mL
IC50 (Endothelin-1 receptor [1]): 0.56 nM
half-life [5]: 1.6 h
bioavailability [6]: 47.7%
half-life [7]: 2.5 h
Cmax [8]: 1690 ng/mL
SMILES: CCCCN(CCCC)C(=O)CN1C[C@H](c2cc(OC)c3c(c2)OCO3)[C@@H](C(=O)O)[C@@H]1CC(C)(C)CCC [ABT-546]

IC50 (Endothelin-1 receptor [2]): 1.06 nM
IC50 (Endothelin-1 receptor [1]): 0.51 nM
IC50 [3]: 42000 nM
SMILES: CCCCN(CCCC)C(=O)CN1C[C@H](c2ccc3c(c2)OCO3)[C@@H](C(=O)O)[C@@H]1CCn1cccn1
